These results are taken from ChEMBL document CHEMBL2424622, “Development of amino-pyrimidine inhibitors of c-Jun N-terminal kinase (JNK): kinase profiling guided optimization of a 1,2,3-benzotriazole lead” (Bioorg Med Chem Lett, 2013).

Structures are written as SMILES. Bounds are passed on as bounds.

Experiment [1] has as its target Fibroblast growth factor receptor 3 (Homo sapiens) (UniProt P22607). As to the kind of experiment: Competitive binding affinity to FGFR3 (unknown origin) at 10 uM in presence of ATP relative to control. A digest of the protocol:
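In vitro ATP-site competition binding assay, part of profiling against a diverse panel of 128 kinases. Each compound was tested at a single concentration of 10 µM. Kinome selectivity was summarized as S15 selectivity scores.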

Experiment [2] deals with Calcium/calmodulin-dependent protein kinase type II subunit gamma (Homo sapiens) (UniProt Q13555). Nature of the experiment: Competitive binding affinity to CAMK2G (unknown origin) at 10 uM in presence of ATP relative to control.
The target in experiment [3] is T1, Dual specificity protein kinase TTK (Homo sapiens) (UniProt P33981).
T1 sequence (whole entry): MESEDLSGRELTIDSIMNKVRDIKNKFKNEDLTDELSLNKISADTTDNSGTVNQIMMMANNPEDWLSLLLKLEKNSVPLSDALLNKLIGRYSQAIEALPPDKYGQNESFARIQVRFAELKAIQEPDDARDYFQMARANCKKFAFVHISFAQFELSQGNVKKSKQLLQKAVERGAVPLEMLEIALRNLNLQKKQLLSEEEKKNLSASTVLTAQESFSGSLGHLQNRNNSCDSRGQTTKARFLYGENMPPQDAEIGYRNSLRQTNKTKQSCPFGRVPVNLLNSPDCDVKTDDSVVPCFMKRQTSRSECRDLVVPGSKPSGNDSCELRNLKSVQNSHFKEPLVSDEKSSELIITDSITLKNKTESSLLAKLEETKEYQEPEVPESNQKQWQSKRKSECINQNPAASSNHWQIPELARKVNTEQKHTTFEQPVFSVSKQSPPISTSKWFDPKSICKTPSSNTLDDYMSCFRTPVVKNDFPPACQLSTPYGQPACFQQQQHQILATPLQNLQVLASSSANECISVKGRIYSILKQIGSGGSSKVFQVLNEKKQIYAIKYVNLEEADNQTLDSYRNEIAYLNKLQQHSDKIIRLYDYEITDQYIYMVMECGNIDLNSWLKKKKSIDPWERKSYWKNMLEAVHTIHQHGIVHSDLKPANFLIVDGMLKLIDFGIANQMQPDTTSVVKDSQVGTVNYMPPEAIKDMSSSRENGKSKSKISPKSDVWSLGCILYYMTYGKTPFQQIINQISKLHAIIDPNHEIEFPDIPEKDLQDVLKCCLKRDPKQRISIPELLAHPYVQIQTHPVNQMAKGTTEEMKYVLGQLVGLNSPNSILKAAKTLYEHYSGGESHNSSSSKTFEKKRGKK
Nature of the experiment: Competitive binding affinity to TTK (unknown origin) at 10 uM in presence of ATP relative to control. A digest of the protocol: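 In vitro ATP-site competition binding assay across a diverse panel of 128 kinases, with each compound tested at a single concentration. Kinase binding is expressed relative to control.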

In experiment [4] the target is c-Jun N-terminal kinase, JNK (Homo sapiens, UniProt P45983+P53779+P45984). As to the kind of experiment: Inhibition of JNK in human SW1353 cells assessed as inhibition of TNFalpha-induced c-Jun phosphorylation incubated for 30 mins prior to TNFalpha induction measured after 20 mins. Format: cell-based. A digest of the protocol:
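SW1353 cells were stimulated with TNFa, and the read-out was inhibition of phosphorylation of the downstream substrate c-Jun. Values are the mean of at least three experiments.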

The target of experiment [5] is T2, Serine/threonine-protein kinase PLK4 (Homo sapiens) (UniProt O00444).
T2 sequence (whole entry): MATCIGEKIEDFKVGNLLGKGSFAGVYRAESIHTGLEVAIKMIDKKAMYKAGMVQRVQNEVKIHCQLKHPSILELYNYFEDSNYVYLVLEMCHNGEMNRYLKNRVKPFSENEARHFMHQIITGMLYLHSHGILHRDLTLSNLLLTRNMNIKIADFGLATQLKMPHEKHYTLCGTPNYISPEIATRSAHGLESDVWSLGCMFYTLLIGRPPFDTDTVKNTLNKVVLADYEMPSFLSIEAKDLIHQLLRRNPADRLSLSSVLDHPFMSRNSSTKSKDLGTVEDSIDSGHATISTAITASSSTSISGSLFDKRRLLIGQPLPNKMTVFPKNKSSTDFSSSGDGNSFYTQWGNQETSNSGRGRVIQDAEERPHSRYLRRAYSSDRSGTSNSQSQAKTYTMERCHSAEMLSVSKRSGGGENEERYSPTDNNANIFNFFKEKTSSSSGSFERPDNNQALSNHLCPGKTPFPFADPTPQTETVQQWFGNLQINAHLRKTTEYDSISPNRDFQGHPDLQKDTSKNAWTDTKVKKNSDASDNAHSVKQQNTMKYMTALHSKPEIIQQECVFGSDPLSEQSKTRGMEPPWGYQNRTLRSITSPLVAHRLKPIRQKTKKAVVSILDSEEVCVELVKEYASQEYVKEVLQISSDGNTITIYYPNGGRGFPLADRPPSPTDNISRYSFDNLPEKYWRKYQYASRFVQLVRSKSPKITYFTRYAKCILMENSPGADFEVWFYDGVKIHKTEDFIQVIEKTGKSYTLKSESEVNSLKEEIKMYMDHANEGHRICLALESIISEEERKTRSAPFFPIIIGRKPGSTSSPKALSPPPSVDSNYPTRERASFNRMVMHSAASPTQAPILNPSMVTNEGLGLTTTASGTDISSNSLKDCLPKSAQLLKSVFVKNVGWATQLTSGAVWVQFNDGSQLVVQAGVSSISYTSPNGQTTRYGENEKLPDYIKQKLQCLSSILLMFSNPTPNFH
Nature of the experiment: Competitive binding affinity to PLK4 (unknown origin) at 10 uM in presence of ATP relative to control. A digest of the protocol:
(§1)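 In vitro ATP-site competition binding assay across a diverse panel of 128 kinases, with compound tested at a single concentration. Kinase selectivity scores (S15) were calculated from the panel profiles.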

In experiment [6] the target is Serine/threonine-protein kinase PAK 1 (Homo sapiens) (UniProt Q13153). As to the kind of experiment: Competitive binding affinity to PAK1 (unknown origin) at 10 uM in presence of ATP relative to control. A digest of the protocol:
as §1

Sequence of Calcium/calmodulin-dependent protein kinase type II subunit gamma (Homo sapiens) (Q13555 whole entry): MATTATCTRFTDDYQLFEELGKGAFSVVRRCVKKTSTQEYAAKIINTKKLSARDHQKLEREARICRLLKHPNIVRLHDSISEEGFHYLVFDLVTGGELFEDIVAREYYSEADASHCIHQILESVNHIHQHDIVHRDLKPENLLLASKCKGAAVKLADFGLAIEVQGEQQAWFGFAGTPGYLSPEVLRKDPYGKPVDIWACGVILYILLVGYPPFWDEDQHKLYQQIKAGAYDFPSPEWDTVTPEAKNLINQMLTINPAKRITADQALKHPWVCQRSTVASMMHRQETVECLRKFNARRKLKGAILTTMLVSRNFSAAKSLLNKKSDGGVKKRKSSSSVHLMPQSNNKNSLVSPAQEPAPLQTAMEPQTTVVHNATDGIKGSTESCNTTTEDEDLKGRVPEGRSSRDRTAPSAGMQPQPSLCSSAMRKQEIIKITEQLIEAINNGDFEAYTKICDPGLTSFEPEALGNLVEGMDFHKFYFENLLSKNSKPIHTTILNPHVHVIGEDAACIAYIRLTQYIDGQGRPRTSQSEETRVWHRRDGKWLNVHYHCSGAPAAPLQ
Sequence of Serine/threonine-protein kinase PAK 1 (Homo sapiens) (Q13153 whole entry): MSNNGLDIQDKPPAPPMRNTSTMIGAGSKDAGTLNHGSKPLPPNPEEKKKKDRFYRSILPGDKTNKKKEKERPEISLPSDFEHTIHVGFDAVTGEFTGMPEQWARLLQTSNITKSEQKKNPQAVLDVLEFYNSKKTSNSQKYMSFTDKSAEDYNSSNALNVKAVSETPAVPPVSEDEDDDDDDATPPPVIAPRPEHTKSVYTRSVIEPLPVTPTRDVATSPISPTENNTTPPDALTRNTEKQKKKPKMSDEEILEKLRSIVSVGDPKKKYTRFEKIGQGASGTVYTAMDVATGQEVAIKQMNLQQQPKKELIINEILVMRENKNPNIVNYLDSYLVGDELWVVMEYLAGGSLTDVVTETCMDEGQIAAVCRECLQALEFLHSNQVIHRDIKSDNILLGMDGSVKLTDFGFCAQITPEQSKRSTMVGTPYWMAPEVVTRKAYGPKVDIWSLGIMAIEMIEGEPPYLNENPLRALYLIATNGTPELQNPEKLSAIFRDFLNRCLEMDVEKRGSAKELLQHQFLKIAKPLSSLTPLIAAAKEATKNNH
Sequence of Fibroblast growth factor receptor 3 (Homo sapiens) (P22607 23-806 limits assumed): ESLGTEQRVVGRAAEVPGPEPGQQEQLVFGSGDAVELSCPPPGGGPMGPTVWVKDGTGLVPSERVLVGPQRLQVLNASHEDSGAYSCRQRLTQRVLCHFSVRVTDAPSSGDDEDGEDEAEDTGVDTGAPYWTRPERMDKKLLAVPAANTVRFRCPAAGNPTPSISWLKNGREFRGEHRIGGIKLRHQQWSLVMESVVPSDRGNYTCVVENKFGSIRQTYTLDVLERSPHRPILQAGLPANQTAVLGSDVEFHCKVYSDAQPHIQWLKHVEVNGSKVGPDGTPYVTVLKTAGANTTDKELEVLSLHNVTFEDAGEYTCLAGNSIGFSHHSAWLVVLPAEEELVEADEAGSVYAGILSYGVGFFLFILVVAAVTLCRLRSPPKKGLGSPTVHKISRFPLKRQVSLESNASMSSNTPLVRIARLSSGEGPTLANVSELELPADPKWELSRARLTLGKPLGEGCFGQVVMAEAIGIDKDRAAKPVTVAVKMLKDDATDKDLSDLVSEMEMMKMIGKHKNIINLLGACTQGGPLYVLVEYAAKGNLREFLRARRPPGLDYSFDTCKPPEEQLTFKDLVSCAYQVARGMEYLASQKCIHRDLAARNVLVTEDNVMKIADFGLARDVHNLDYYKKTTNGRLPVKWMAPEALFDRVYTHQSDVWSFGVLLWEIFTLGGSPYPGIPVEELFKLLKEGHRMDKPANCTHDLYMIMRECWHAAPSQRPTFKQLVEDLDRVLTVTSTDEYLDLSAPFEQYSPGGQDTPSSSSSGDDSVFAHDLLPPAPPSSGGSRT

`O=C([C@H]1CC[C@H](Nc2nccc(-n3nnc4ccccc43)n2)CC1)N1CCOCC1`: the inhibition is < 50% in experiment [1]; < 50% in experiment [2]; 98% in experiment [3]; 71% in experiment [5]; < 50% in experiment [6]. Also, the IC50 in experiment [4] amounted to 1800 nM.

On to `CS(=O)(=O)CCCOc1cccc2c1ccn2-c1ccnc(N[C@H]2CC[C@H](C(=O)N3CCC(O)CC3)CC2)n1`, for which the inhibition in experiment [3] was > 85%. Further, the IC50 in experiment [4] came out at 1100 nM.

For `O[C@H]1CC[C@H](Nc2nccc(-n3ccc4ccccc43)n2)CC1`, the inhibition is < 50% in experiment [1]; 67% in experiment [2]; 84% in experiment [3]; < 50% in experiment [5]; < 50% in experiment [6]. The IC50 in experiment [4] is 2000 nM.

As to `O[C@H]1CC[C@H](Nc2nccc(-n3ncc4ccccc43)n2)CC1`, the inhibition in experiment [1] was < 50%; in experiment [2], 80%; in experiment [3], 100%; in experiment [5], 63%; in experiment [6], < 50%. The IC50 in experiment [4] turned out to be 2700 nM.

`O[C@H]1CC[C@H](Nc2nccc(-c3n[nH]c4ccccc34)n2)CC1`: the inhibition amounted to 74% in experiment [1]; 88% in experiment [2]; 100% in experiment [3]; 100% in experiment [5]; 68% in experiment [6]. Besides, the concentration for half-maximal inhibition (IC50) in experiment [4] turned out to be 2300 nM.

In the case of `N[C@H]1CC[C@H](Nc2nccc(-n3nnc4ccccc43)n2)CC1`, the inhibition was < 50% in experiment [1]; < 50% in experiment [2]; 96% in experiment [3]; < 50% in experiment [5]; < 50% in experiment [6]. The IC50 in experiment [4] was determined as 540 nM.

For the compound `O[C@H]1CC[C@H](Nc2nccc(-n3nnc4ccccc43)n2)CC1`, the inhibition in experiment [1] is < 50%; in experiment [2], 69%; in experiment [3] it was 99%; in experiment [5] it was < 50%; in experiment [6] it was < 50%. In addition, the IC50 in experiment [4] is 790 nM.
